Many of the other results were omitted from the sample, so hits are more common in it than they were.
XBP1 UPR activ: adaptive UPR (XBP1) activation. activation, % at 20 µM. 330,000 compounds, 0.33% hits. CHO-XBP1 luciferase reporter, IRE1-XBP1 UPR activation, luminescence; percent of tunicamycin response, DMSO as zero;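 active means versus positive control, 20 µM dose yields 30% or more activation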;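 further: 100% = tunicamycin at 10 µg/mL and 0% = DMSO only wells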
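Assay system: CHO-XBP1 luciferase reporter cells; Schedule: 6 h treatment, 37 °C; Detection: glow luminescence from Steady-Glo reagent; Benchmarks: high control tunicamycin 10 µg/mL final, low control DMSO vehicle only.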
CHOP UPR activ: apoptotic UPR (CHOP) activation; CHO-CHOP luciferase reporter, luminescence; percent of tunicamycin response over DMSO baseline; activation, % at 10 µM; 330,000 compounds, 0.34% hits; AID 449763;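 active means at 10 µM dose, activation of 40% or more, normalized to positive control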;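 further: 100% = tunicamycin at 10 µg/mL and 0% = DMSO alone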
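Assay system: CHO-CHOP cells, stable luciferase reporter of PERK-eIF2a-CHOP signalling / Buffer or medium: F12 plus 10% serum / Compound dosing: one dose, 10 µM in 0.5% DMSO / Times: 6 h compound treatment, 37 °C / Technique: luciferase luminescence / Read-out: % reporter activation, DMSO baseline versus tunicamycin full activation / Benchmarks: tunicamycin and DMSO controls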
VLA-4 inh: inhibition in a human VLA-4 binding assay; P13612; VLA-4 expressing cells, ligand binding flow cytometry; inhibition, % (about 7 µM as worked out from the volumes in the protocol); 330,000 compounds, 0.2% hits; in the data active means inhibition above about 50%
Target sequence (P13612 whole entry, looked up): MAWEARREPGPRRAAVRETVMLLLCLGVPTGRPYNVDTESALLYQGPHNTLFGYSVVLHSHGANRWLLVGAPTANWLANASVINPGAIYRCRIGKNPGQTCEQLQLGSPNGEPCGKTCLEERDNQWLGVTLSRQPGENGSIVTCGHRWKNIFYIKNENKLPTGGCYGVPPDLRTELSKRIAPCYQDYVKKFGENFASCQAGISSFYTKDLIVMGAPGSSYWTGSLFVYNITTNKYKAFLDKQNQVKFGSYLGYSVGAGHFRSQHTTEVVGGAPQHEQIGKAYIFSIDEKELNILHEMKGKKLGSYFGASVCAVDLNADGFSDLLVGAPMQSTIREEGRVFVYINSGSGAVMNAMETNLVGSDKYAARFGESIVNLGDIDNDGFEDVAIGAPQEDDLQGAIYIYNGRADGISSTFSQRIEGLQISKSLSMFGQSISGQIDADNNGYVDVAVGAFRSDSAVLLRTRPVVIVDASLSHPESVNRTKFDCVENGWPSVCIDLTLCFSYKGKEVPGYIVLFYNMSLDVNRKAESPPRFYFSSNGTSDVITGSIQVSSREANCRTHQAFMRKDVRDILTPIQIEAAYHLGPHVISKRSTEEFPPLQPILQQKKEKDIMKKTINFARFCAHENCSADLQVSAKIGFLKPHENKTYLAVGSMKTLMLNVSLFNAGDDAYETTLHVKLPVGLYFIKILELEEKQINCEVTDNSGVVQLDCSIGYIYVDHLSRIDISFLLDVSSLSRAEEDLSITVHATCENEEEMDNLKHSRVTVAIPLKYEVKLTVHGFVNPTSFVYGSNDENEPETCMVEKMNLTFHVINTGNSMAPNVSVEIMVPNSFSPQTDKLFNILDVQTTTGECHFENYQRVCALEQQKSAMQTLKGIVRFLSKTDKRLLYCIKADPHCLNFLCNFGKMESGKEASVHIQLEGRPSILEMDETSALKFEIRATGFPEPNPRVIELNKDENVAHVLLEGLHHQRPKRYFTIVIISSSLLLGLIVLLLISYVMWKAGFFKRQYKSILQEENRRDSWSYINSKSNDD
CHOP inh: inhibitors of CHOP induction in ER stress response | CHO-K1 CHOP-promoter luciferase, tunicamycin-induced, 15-18 h | inhibition, % at 10 µM | 220,000 compounds, 3.8% hits;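 active means compounds that reduced the stress-induced luciferase reporter signal by more than about 70% of percent inhibition, limit read from the data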;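 further: 0% = tunicamycin plus vehicle and 100% = wells without tunicamycin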
Beta2AR agonist: human beta-2 adrenergic receptor agonism by FAP; P07550; Am2.2-beta2AR cells, FAP receptor internalization, flow cytometry; response, % (concentration not given with the values); 340,000 compounds, 0.43% hits; AID 504454;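 active means response above a set limit, near 3 SD of response in nonfluorescent compounds, cut at about 42% in these data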
CHOP inh conf: confirmation of CHOP induction inhibitors; shares compounds with CHOP inh; CHO-CHOP promoter luciferase reporter, tunicamycin-induced, luminescence; inhibition, % at 10 µM; 2,100 compounds, 45% hits; AID 504437;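 active means mean of three repeat readings of reporter signal inhibition above a set limit, cut at about 70% in these data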;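 further: 0% = tunicamycin plus vehicle and 100% = wells lacking tunicamycin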
* hit, by the source's call; i = inactive; nt = not tested or not shown.

SMILES | XBP1 UPR activ | CHOP UPR activ | VLA-4 inh | CHOP inh | Beta2AR agonist | CHOP inh conf
CC(C)CCN(C(=O)Cc1ccc(Cl)c(Cl)c1)c1c(N)n(Cc2ccccc2)c(=O)[nH]c1=O | 8 | 7 | -1 | 103* | -1 | 108*
Nn1c(SCC(=O)NC2CCS(=O)(=O)C2)nnc1-c1ccco1 (stereo not drawn) | -4 | 2 | 9 | nt | -5 | nt
O=C(Nc1ccc(-c2nc3ncccc3o2)cc1)c1ccco1 | 4 | 4 | -2 | -55 | 20 | nt
CCCCCCCCCS(=O)(=O)N/N=C/c1cccc([N+](=O)[O-])c1 | -1 | -1 | 14 | 99* | -2 | 97*
CCSC1=NC2(CCCCC2)Nc2sc3c(c21)CCCC3 | 2 | 4 | -3 | 105* | 8 | 4
CN1C2CCC1CC(NC(=O)c1nn(C)c3ccccc13)C2 (stereo not drawn) | nt | nt | nt | 46 | nt | nt
CCOC(=O)c1ccc(NC(=O)c2nc[nH]c2C(=O)N[C@@H](C)C(=O)OC(C)(C)C)cc1 | -3 | 1 | -14 | 97* | -1 | 104*
Cc1cc(OCC(=O)Nc2ccc(S(=O)(=O)N3CCN(C)CC3)cc2)ccc1Br | -6 | 3 | 14 | nt | 11 | nt
Cc1ccccc1OCCCc1c(C)n[nH]c1C | 0 | 3 | 25 | -6 | 0 | nt
O=c1[nH]c(NNC(=S)NC2CCCCC2)nc2c1C1(CCCC1)Cc1ccccc1-2 | -1 | 2 | 1 | 103* | 68* | 110*
CCCCN(C(C)=O)C1CC(=O)N(c2ccc(OCCC)cc2)C1=O (stereo not drawn) | -2 | -2 | -6 | 26 | -4 | nt
CCOC(=O)C(C(=O)OCC)C(C(=O)OCC)N1CCOCC1 (stereo not drawn) | -11 | -11 | 40 | 102* | 19 | -94
COc1ccc(/C=C2/SC(=O)N(CC(=O)NCCC(C)C)C2=O)cc1OC | 3 | 1 | -1 | 100* | 11 | -34
CCOC(=O)c1c(C)[nH]c(C(=O)COC(=O)C2CC(=O)N(Cc3ccccc3)C2)c1C (stereo not drawn) | -1 | 1 | 5 | 101* | 0 | 6
CCOC(=O)c1c(C)[nH]c(O)c1C=Nc1ccc(Cl)cc1 | 0 | 3 | 2 | 103* | -16 | 110*
COc1ccc(N(CC(=O)N2CCc3ccccc3C2)S(C)(=O)=O)cc1Cl | 0 | -1 | 9 | nt | 2 | nt
CCCc1nc2oc(C(=O)c3ccccc3)c(N)c2c2c1COC(C)(C)C2 | 5 | -4 | -2 | 110* | 15 | 97*
CCOC(=O)CNC(=O)Cc1ccc(Cl)cc1 | 0 | 3 | 5 | 16 | -7 | nt
CCCCOC(=O)n1c(=S)oc2cc(Cl)ccc21 | 0 | 4 | 0 | 31 | 27 | nt
CCN(CC)c1ccc2c(c1)oc(=O)c1c(Cl)cc(=O)oc12 | -7 | 24 | -136 | 108* | -302 | 26
CC(C)C(=O)Nc1cccc(C(=O)Nc2ccc(S(=O)(=O)N3CCOCC3)cc2)c1 | -4 | 3 | 6 | nt | 0 | nt
O=C(c1cc2ccccc2oc1=O)N1CCN(S(=O)(=O)c2ccccc2)CC1 | 0 | 1 | -4 | nt | 11 | nt
Cc1cccc(CNc2ccc(C(CC(N)=O)NC(=O)Cc3cccc4ccccc34)cc2[N+](=O)[O-])c1 (stereo not drawn) | -1 | 1 | 3 | 105* | 5 | 17
Cc1cc(C2(c3ccc(O)c(C)c3)OC(=O)c3ccccc32)ccc1O | 0 | 0 | -32 | -5 | -2 | nt
COc1cc(/C=C/C(=O)OCC(=O)N2CCCC2)cc(OC)c1OC | -1 | 1 | -1 | nt | -7 | nt
SMILES | XBP1 UPR activ | CHOP UPR activ | VLA-4 inh | CHOP inh | Beta2AR agonist | CHOP inh conf
CC(=O)C(C(C)=O)c1c(Cl)c(O)c(O)c2c(C(=O)c3ccccc3)coc12 | -2 | 25 | 14 | nt | 2 | 100*
COc1ccc(CC(=O)Nc2cccc(-c3ccc4nncn4n3)c2)cc1OC | 1 | 0 | -3 | 5 | -4 | nt
Cc1ccccc1C(=O)N1CCC(C(=O)NC2CCCCCC2)CC1 | 0 | -2 | -3 | nt | -1 | nt
CC(C)[C@H](NC(=O)[C@H](Cc1ccccc1)n1c(=O)[nH]c2ccccc2c1=O)C(=O)N1CCC[C@H]1C(=O)O | 0 | -1 | -31 | nt | 2 | nt
O=C(Nc1ccc(Oc2ccccc2)cc1)C1CCN(c2c3c(nc4ncnn24)CCC3)CC1 | 7 | 7 | -13 | 104* | 2 | 92*
CCOc1cc(S(=O)(=O)Nc2ccc(CC)cc2)ccc1Cl | 3 | 0 | -2 | 104* | -18 | 111*
C#CCOCCOCCOCCNc1nc(N2CCN(C(=O)CCCCCCCCCCNC(=O)[C@H]([C@@H](C)CC)n3cc(CCCCCN)nn3)CC2)nc(N2CCN(C(=O)CCCCCCCCCCNC(=O)[C@H](CCCCN)n3cc(CCCC(=O)O)nn3)CC2)n1 | -2 | 2 | 6 | nt | 30 | nt
O=S(=O)(c1ccc(Cl)cc1)c1cnc(-c2cccnc2)nc1-c1ccccc1 | 1 | 1 | -7 | 99* | -16 | 12
O=S(=O)(NC1CCC(NS(=O)(=O)c2c(F)cccc2F)CC1)c1ccc2c(c1)OCCO2 (stereo not drawn) | 3 | 1 | -1 | nt | 1 | nt
Cc1ccc(-c2nc3ccccc3s2)cc1NC(=O)c1cc(-n2cnnc2)ccc1Cl | -1 | 7 | -16 | 100* | 10 | 0
CCCOC(=O)c1ccc(Oc2c(-c3ccc(OCC)cc3O)n[nH]c2C)cc1 | 4 | 2 | 15 | 113* | 31 | 118*
Cc1cccc(N/C(N)=N/c2nc(C(F)(F)F)cc(C(F)(F)F)n2)c1 | 0 | -2 | -19 | 0 | -9 | nt
CCCCCCOc1ccc(N2C(=O)CC(N3CCN(C(=O)c4ccco4)CC3)C2=O)cc1 (stereo not drawn) | -7 | -2 | 13 | 39 | -5 | nt
COc1nc(Cl)cn(-c2ccc(C)cc2)c1=O | -2 | 3 | -16 | -3 | 8 | nt
O=C(N/N=C/c1ccc(Br)s1)Nc1ccccc1 | -2 | 4 | 14 | 97* | -5 | 59
CCOC(=O)N1CCN(CC(O)COc2c(C)cc(C)cc2C)CC1 (stereo not drawn) | -4 | 0 | -1 | nt | 22 | nt
CCOc1ccc(-n2c(SCC(=O)Nc3ccc(C(=O)O)cc3)nc3ccccc3c2=O)cc1 | 1 | 0 | 12 | nt | -1 | nt
CC1CCc2nc(NC(=O)CSc3nc4ccccc4o3)sc2C1 (stereo not drawn) | -8 | -2 | 6 | 97* | -6 | 23
CCOC(=O)C(CCSC)Nc1nc(Cl)nc(Nc2ccc(Cl)cc2)n1 (stereo not drawn) | 1 | 2 | -26 | nt | -2 | nt
COc1cc(CNCCCN2CCOCC2)c(Br)cc1OCC(=O)Nc1ccccc1C | 4 | 1 | 0 | -10 | -5 | nt
CC(C)CC(=O)/C=C/n1c(=S)oc2ccccc21 | nt | nt | 4 | 108* | 49* | 42
CCOc1ccc(CCNc2ccc3nnc(-c4ccccc4)n3n2)cc1OCC | -4 | 1 | -10 | 97* | 4 | 64
Cc1ccc(Cn2c(-c3nonc3N)nc3ccccc32)cc1 | 0 | -1 | 15 | 105* | -2 | 19
N#Cc1nccnc1S(=O)(=O)c1cccs1 | -9 | -9 | 7 | 107* | 19 | 105*
CCSCCc1nnc(NC(=O)Nc2cccc(C(F)(F)F)c2)s1 | 11 | 7 | 4 | 96* | 20 | 99*

Compound activity from PubChem BioAssay.
